The source of these data is ChEMBL document CHEMBL1777749, “4-Aminothiazolyl analogs of GE2270 A: design, synthesis and evaluation of imidazole analogs” (2011).

What is called inhibition is the relative decrease from the control value, in per cent. The low end stands for a weak effect, the high end for a strong effect. For orientation: MIC means the lowest concentration found to suppress growth. A lower MIC goes with a more susceptible organism.

In brackets after ≈: the same amount, converted by molar mass. A value given as a limit tells only on which side of the number the result lay.

Assay type in all cases: functional
One assay deals with Escherichia coli. The assay can be described thus: Inhibition of protein synthesis in Escherichia coli S30 extract at 2 uM by luciferase assay relative to control.
The test system of the next assay is Enterococcus faecium. Put plainly: Antimicrobial activity against Enterococcus faecium 7130724 by CLSI method.
The next assay deals with Streptococcus pyogenes. Put plainly: Antimicrobial activity against Streptococcus pyogenes ATCC BAA-595 by CLSI method.
In the next assay the test system is Enterococcus faecalis. The assay can be described thus: Antimicrobial activity against Enterococcus faecalis ATCC 29212 by CLSI method.
The test system of a further assay is Staphylococcus aureus. Put plainly: Antimicrobial activity against methicillin-resistant Staphylococcus aureus clinical isolate obtained from pharyngeal smear by CLSI method. A digest of the protocol:
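MIC by dilution susceptibility testing per CLSI M07-A8, for bacteria that grow aerobically. Strain: MRSA clinical isolate AKH Vienna A4.018, from a pharyngeal smear. Tested compounds were >95% pure by LCUV, LCMS and ¹H NMR.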

Regarding `CNC(=O)C[C@@H]1NC(=O)c2csc(n2)-c2ccc(-c3nc(C4=N[C@H](C(=O)N5CCC[C@H]5C(N)=O)CO4)cs3)nc2-c2csc(n2)-c2csc(n2)[C@H]([C@@H](O)c2ccccc2)NC(=O)CNC(=O)c2nc(sc2COC)[C@H](C(C)C)NC(=O)c2nc1sc2C`, in the assay with Escherichia coli, the inhibition at 2 µM was determined as 61%. Also, the minimum inhibitory concentration (MIC) with Enterococcus faecium came out at 0.25 µg/mL (≈ 0.194 µM); against Streptococcus pyogenes, 1 µg/mL (≈ 0.775 µM); in the assay on Enterococcus faecalis, 0.5 µg/mL (≈ 0.387 µM); against Staphylococcus aureus, 0.25 µg/mL (≈ 0.194 µM).

Regarding `CNC(=O)C[C@@H]1NC(=O)c2csc(n2)-c2ccc(-c3nc(-n4cnc(C(=O)O)c4)cs3)nc2-c2csc(n2)-c2csc(n2)[C@H]([C@@H](O)c2ccccc2)NC(=O)CNC(=O)c2nc(sc2COC)[C@H](C(C)C)NC(=O)c2nc1sc2C`, in the assay with Escherichia coli, at 2 µM the inhibition was 0%. Also, the MIC is above 32 µg/mL against Enterococcus faecium, above 32 µg/mL in the assay with Streptococcus pyogenes, 4 µg/mL (≈ 3.36 µM) in the assay on Enterococcus faecalis and 4 µg/mL (≈ 3.36 µM) with Staphylococcus aureus.

`CNC(=O)C[C@@H]1NC(=O)c2csc(n2)-c2ccc(-c3nc(-n4cnc(C(=O)N5CCC[C@H]5C(=O)O)c4)cs3)nc2-c2csc(n2)-c2csc(n2)[C@H]([C@@H](O)c2ccccc2)NC(=O)CNC(=O)c2nc(sc2COC)[C@H](C(C)C)NC(=O)c2nc1sc2C` yielded an inhibition at 2 µM in the assay on Escherichia coli of 53%. Also, the MIC in the assay on Enterococcus faecium was above 32 µg/mL; against Streptococcus pyogenes, above 32 µg/mL; against Enterococcus faecalis it was 8 µg/mL (≈ 6.21 µM); with Staphylococcus aureus, 8 µg/mL (≈ 6.21 µM).

`CNC(=O)C[C@@H]1NC(=O)c2csc(n2)-c2ccc(-c3nc(-n4cnc(C(=O)NCC(=O)O)c4)cs3)nc2-c2csc(n2)-c2csc(n2)[C@H]([C@@H](O)c2ccccc2)NC(=O)CNC(=O)c2nc(sc2COC)[C@H](C(C)C)NC(=O)c2nc1sc2C` displayed an inhibition at 2 µM in the assay on Escherichia coli of 64%. Besides, the MIC against Enterococcus faecium is 32 µg/mL (≈ 25.6 µM); in the assay on Streptococcus pyogenes it was above 32 µg/mL; in the assay on Enterococcus faecalis, 8 µg/mL (≈ 6.41 µM); in the assay on Staphylococcus aureus it was 4 µg/mL (≈ 3.2 µM).
